ChEMBL document CHEMBL1145496 (Antimicrob Agents Chemother, 2007)
Values after ≈ are worked out from the molar mass of the structure shown.

Experiments:
Assay type in all cases: functional
Enterococcus faecalis [1] = test: Antimicrobial activity against beta-lactamase producing vancomycin-resistant Enterococcus faecalis TX0614 isolate at 10^7 […]
How it was run: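 High-inoculum MIC by broth dilution in Mueller-Hinton broth at 10⁷ CFU/ml (per ml in broth, not per spot).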

Enterococcus faecalis [2] = test: Bactericidal activity against vancomycin A-resistant Enterococcus faecalis TX2784 isolate assessed as decrease in viable count after 24 hrs
How it was run: (§1)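 Time-kill in 20 ml BHI broth, starting inoculum 10⁷ CFU/ml from overnight culture. Viable counts at 0, 4 and 24 h by plating on BHI agar after centrifuging 1-ml samples and resuspending in 0.9% saline to remove carryover. Detection limit 10 CFU/ml. Bactericidal = ≥3-log₁₀ CFU/ml drop over 0–24 h. Two to four runs per strain.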

Enterococcus faecalis [3] = test: Antimicrobial activity against beta-lactamase producing vancomycin-resistant Enterococcus faecalis TX0921 isolate at 10^4 CFU/spot
How it was run: (§2)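 Agar dilution MIC on Mueller-Hinton agar II per CLSI, standard inoculum 10⁴ CFU/spot; drug dissolved in 9.9% glacial acetic acid plus 1% DMSO. Control strains E. faecalis ATCC 29212, S. aureus ATCC 29213, E. coli 25922.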

Enterococcus faecalis [4] = test: Antimicrobial activity against beta-lactamase producing vancomycin-resistant Enterococcus faecalis TX0638 isolate at 10^4 CFU/spot; how it was run: as §2
Enterococcus faecalis [5] = test: Antimicrobial activity against Enterococcus faecalis TX0645 isolate at 10^4 CFU/spot; how it was run: as §2
Enterococcus faecalis [6] = test: Antimicrobial activity against beta-lactamase producing vancomycin-resistant Enterococcus faecalis isolates by agar dilution method; how it was run: as §2
Enterococcus faecalis [7] = test: Antimicrobial activity against vancomycin B-resistant Enterococcus faecalis TX2484 isolate by agar dilution method; how it was run: as §2
Enterococcus faecalis [8] = test: Antimicrobial activity against beta-lactamase producing Enterococcus faecalis TX0630 isolate at 10^4 CFU/spot
How it was run: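 Agar dilution MIC on Mueller-Hinton agar II following CLSI recommendations, with a standard inoculum of 10⁴ CFU/spot. Drug was diluted in 9.9% glacial acetic acid plus 1% DMSO. Control strains were E. faecalis ATCC 29212, S. aureus ATCC 29213 and E. coli 25922. Isolates were recovered from −80°C frozen stocks.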

Enterococcus faecalis [9] = test: Antimicrobial activity against beta-lactamase producing Enterococcus faecalis TX0630 isolate by agar dilution method; how it was run: as §2
Enterococcus faecalis [10] = test: Bactericidal activity against vancomycin B-resistant Enterococcus faecalis TX2484 isolate assessed as decrease in viable count after 24 hrs; how it was run: as §1
Enterococcus faecalis [11] = test: Antimicrobial activity against vancomycin A-resistant Enterococcus faecalis TX2784 isolate by agar dilution method; how it was run: as §2
Enterococcus faecalis [12] = test: Antimicrobial activity against beta-lactamase producing vancomycin-resistant Enterococcus faecalis TX0614 isolate at 10^4 CFU/spot; how it was run: as §2
Enterococcus faecalis [13] = test: Antimicrobial activity against beta-lactamase producing Enterococcus faecalis TX5070 isolate by agar dilution method
How it was run: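 Starting inoculum was 10⁴ CFU/spot, and E. faecalis ATCC 29212 served as control. Drug was diluted in 9.9% glacial acetic acid plus 1% DMSO.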

Compound | MIC (Enterococcus faecalis [1]) | log10CFU/ml (Enterococcus faecalis [2]) | MIC (Enterococcus faecalis [3]) | MIC (Enterococcus faecalis [4]) | MIC (Enterococcus faecalis [5]) | MIC50 (Enterococcus faecalis [6]) | MIC90 (Enterococcus faecalis [6]) | MIC (Enterococcus faecalis [7]) | MIC (Enterococcus faecalis [8]) | MIC (Enterococcus faecalis [9]) | log10CFU/ml (Enterococcus faecalis [10]) | MIC (Enterococcus faecalis [11]) | MIC (Enterococcus faecalis [12]) | MIC (Enterococcus faecalis [13])
Nc1nc(/C(=N/O)C(=O)N[C@@H]2C(=O)N3C(C(=O)O)=C(/C=C4\CCN([C@@H]5CCNC5)C4=O)CS[C@H]23)ns1 [CEFTOBIPROLE] | 2 mg/L (≈ 3.74 µM) | >3 | 0.25 mg/L (≈ 0.468 µM) | 0.25 mg/L (≈ 0.468 µM) | 0.25 mg/L (≈ 0.468 µM) | 0.25 mg/L (≈ 0.468 µM) | 1 mg/L (≈ 1.87 µM) | 0.5 mg/L (≈ 0.935 µM) | 0.125 mg/L (≈ 0.234 µM) | 0.25 mg/L (≈ 0.468 µM) | >3 | 0.25 mg/L (≈ 0.468 µM) | 1 mg/L (≈ 1.87 µM) | 0.125 mg/L (≈ 0.234 µM)
CN[C@H](CC(C)C)C(=O)N[C@H]1C(=O)N[C@@H](CC(N)=O)C(=O)N[C@H]2C(=O)N[C@H]3C(=O)N[C@H](C(=O)N[C@H](C(=O)O)c4cc(O)cc(O)c4-c4cc3ccc4O)[C@H](O)c3ccc(c(Cl)c3)Oc3cc2cc(c3O[C@@H]2O[C@H](CO)[C@@H](O)[C@H](O)[C@H]2O[C@H]2C[C@](C)(N)[C@H](O)[C@H](C)O2)Oc2ccc(cc2Cl)[C@H]1O [VANCOMYCIN] |  |  |  |  |  |  |  | > 256 mg/L |  | 0.5 mg/L (≈ 0.345 µM) |  | > 256 mg/L |  | 8 mg/L (≈ 5.52 µM)
CC1(C)S[C@@H]2[C@H](NC(=O)[C@H](N)c3ccccc3)C(=O)N2[C@H]1C(=O)O [AMPICILLIN] |  |  |  |  |  |  |  | 0.5 mg/L (≈ 1.43 µM) |  | 1 mg/L (≈ 2.86 µM) |  | 0.5 mg/L (≈ 1.43 µM) |  | 
